Measurements reported in PubChem BioAssay AID588804 (The Scripps Research Institute Molecular Screening Center, 2011).
Active and inactive are the calls of the source.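 The calls were made as follows: active = In either cell panel, a half-cytotoxic dose CC50 of 5 µM or lower marks a compound as cytotoxic; inactive = Both panels show CC50 exceeding 5 µM.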

Test: Neuro-2A neuroblastoma viability reduction – cell-based, WST-1 absorbance, serum-free and serum media, cytotoxicity control for PME-1 inhibitor project, dose response (AID 588804)
Settings: Neuro-2A viability, 48 h
In short: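 Test system: Neuro-2A mouse neuroblastoma cells; Incubation: 36 h pre-growth, then 48 h treatment at 37 °C; Measured by: colorimetric WST-1 formazan absorbance; Measure: % surviving cells and CC50 from three-parameter sigmoidal fit; Compound dosing: seven concentrations, fivefold steps, top 10 µM, 1% DMSO; Control set: compound-free cells as high control, no-cell wells as low.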

CCCOC(=O)N1C(=O)[C@@](CC)(c2ccc(C)cc2)N1C(=O)OCCC
CC50 (with serum): > 10 µM (inactive) | CC50 (without serum): > 10 µM (inactive)

CC[C@@]1(c2ccc(C)cc2)C(=O)N(C(=O)OC(C)C)N1C(=O)OC(C)C
CC50 (with serum): > 10 µM (inactive) | CC50 (without serum): > 10 µM (inactive)

CC[C@@]1(c2ccc(Cl)cc2)C(=O)N(C(=O)OC)N1C(=O)OC
CC50 (with serum): > 10 µM (inactive) | CC50 (without serum): > 10 µM (inactive)
